Experimental data: ChEMBL document CHEMBL5338759, “N-Phenyl-1-(phenylsulfonyl)-1H-1,2,4-triazol-3-amine as a New Class of HIV-1 Non-nucleoside Reverse Transcriptase Inhibitor” (J Med Chem, 2023)

Columns and labels:
[1] = system: Human immunodeficiency virus 1; test: Antiviral activity against wild type HIV1 IIIB infected in human TZM-bl cells; assay type: functional, organism-based; settings: Human immunodeficiency virus 1, IIIB
Outline: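 TZM-bl cells (2x10⁵/mL) infected with HIV-1 IIIB grown in H9 cells, with 15 µg/mL DEAE-dextran; serial dilutions from 10 mM DMSO stocks, DMSO held constant (0.005% or 0.05%); 37°C, 5% CO₂, 48 hr; cells lysed, luciferase RLU read.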

[2] = Selectivity ratio of IC50 for antiviral activity against wild type HIV1 IIIB infected in human TZM-bl cells to IC50 for antiviral activity against HIV1 harboring L100I/K103N double mutant infected in human TZM-bl cells; assay type: toxicity, cell-based; settings: human immunodeficiency virus 1
Outline: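 TZM-bl cells (2x10⁵/mL) with 15 µg/mL DEAE-dextran were infected with HIV-1 IIIB, A17 (K103N/Y181C) IIIB variant, or NL4-3-based NNRTI-resistant mutants. Compound was present at 0.05–500 nM (DMSO held constant, 0.005% or 0.05%) for 48 hr at 37°C, 5% CO₂.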

[3] = Metabolic stability in human liver microsome measured up to 60 mins presence of NADPH; assay type: ADME; settings: microsomes, 1 h
[4] = AUC (0 to 24 hrs) in BALB/c mouse plasma at 250 mg/kg, IG measured at 0.5 to 24 hrs by HPLC-MS analysis; assay type: ADME, organism-based; design: time upper 24 hrs, time lower 0.5 hrs, dose 250 mg/kg, route ig; settings: po
Outline: (§1)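 Mice averaging 20 g (24 animals) were fasted 1 h before and 1 h after dosing. They received 250 mg/kg as 0.5 ml suspension in 1% CMC, 0.05% Tween 80 by intragastric intubation. Blood and brain were taken after decapitation at 0.5, 1, 2, 3, 5, 8 and 24 h (3 per time point). Plasma was frozen at -20°C and brain at -120 °C. Quantification was by UPLC-HRMS (ESI+, EIC m/z 476.0691) against plasma-matrix standards. Parameters were derived by noncompartmental analysis; LLOQ 5 ng/ml, with values below it set to 2.5.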

[5] = AUC (0 to infinity) in BALB/c mouse plasma at 250 mg/kg, IG measured at 0.5 to 24 hrs by HPLC-MS analysis; assay type: ADME, organism-based; design: time 0.5-24 hrs, dose 250 mg/kg, route ig; settings: in vivo, po; outline: as §1
[6] = Cmax in BALB/c mouse plasma at 250 mg/kg, IG measured at 0.5 to 24 hrs by HPLC-MS analysis; assay type: ADME, organism-based; design: time lower 0.5 hrs, dose 250 mg/kg, time upper 24 hrs, route ig; settings: in vivo, po
Outline: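 Mice (~20 g; food withheld 1 h before and after dosing), single dose as 0.5 ml suspension in 1% CMC/0.05% Tween 80 by gavage. Three animals per time point (0.5–24 h). Heparinized plasma frozen at -20°C, quantified by UPLC-ESI(+)-QTOF-MS (EIC m/z 476.0691) against plasma-matrix standards. LLOQ 5 ng/ml, lower values set to 2.5 ng/ml. Noncompartmental analysis.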

[7] = Tmax in BALB/c mouse plasma at 250 mg/kg, IG measured at 0.5 to 24 hrs by HPLC-MS analysis; assay type: ADME, organism-based; settings: in vivo, po, time 0.5-24 hrs; outline: as §1
[8] = Subacute toxicity in BALB/c mouse assessed as pathological change in heart at 25 to 250 mg/kg, IG measured daily for 30 days by H and E staining based histological analysis; assay type: organism-based; settings: in vivo, po, 720 h, dose 25-250 mg/kg, time 30 day
Outline: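 Male Balb/C mice (17 per group) received 25 or 250 mg/kg intragastrically in 1% starch gel once daily for 30 days, against starch gel controls. Internal organs were examined macroscopically after the study. Sections were paraffin-embedded and stained with hematoxylin and eosin.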

[9] = Subacute toxicity in BALB/c mouse assessed as reduction in alkaline phosphatase level at 250 mg/kg, IG measured daily for 30 days; assay type: organism-based; settings: in vivo, po, 720 h, time 30 day
Outline: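 Dosing was daily intragastric 25 or 250 mg/kg in 1% starch gel (0.2 ml/20 g) for 30 days in male Balb/C mice, 17 per group, with starch gel controls. After the final dose, mice were fasted for 2 h with water available, then bled. Serum was clotted for 30 min at room temperature and centrifuged at 3500 rpm. Total protein, urea, creatinine, AST, ALT and alkaline phosphatase were assayed and compared by Mann-Whitney with Holm-Šídák, p < 0.05.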

[10] = Subacute toxicity in BALB/c mouse assessed as reduction in hematocrit level at 25 to 250 mg/kg, IG measured daily for 30 days; assay type: organism-based; settings: in vivo, po, 720 h, dose 25-250 mg/kg, time 30 day
[11] = Subacute toxicity in BALB/c mouse assessed as reduction in RBC count at 25 to 250 mg/kg, IG measured daily for 30 days; assay type: organism-based, Erythrocyte; settings: in vivo, po, 720 h, dose 25-250 mg/kg, time 30 day
[12] = Subacute toxicity in BALB/c mouse assessed as reduction in platelets count at 25 to 250 mg/kg, IG measured daily for 30 days; assay type: organism-based; settings: in vivo, po, 720 h, dose 25-250 mg/kg, time 30 day
[13] = Subacute toxicity in BALB/c mouse assessed as effect on pancreas weight at 25 to 250 mg/kg, IG measured daily for 30 days; assay type: organism-based; settings: in vivo, po, 720 h, dose 25-250 mg/kg, time 30 day

Q: Which results are given for `N#C/C=C/c1ccc2c(S(=O)(=O)n3nc(Nc4ccc(C#N)c(Cl)c4)nc3N)cccc2c1`?
A: IC50 [1]: 240 pM; Ratio IC50 [2]: 75; Stability [3]: Stable; AUC(0-t) [4]: 397 µg·h/mL; AUC [5]: 427.7 µg·h/mL; Cmax [6]: 81.4 ng/mL; Tmax [7]: 42 min; Activity [8]: Non-Toxic; Activity [9]: Non-Toxic; Activity [10]: Non-Toxic; Activity [11]: Non-Toxic; Activity [12]: Non-Toxic; Activity [13]: Non-Toxic
